Screens deposited in PubChem by several laboratories.
A selection: hits, their analogues and other compounds. The true share with any hit is near 5.7%.
CSC inhib – cancer stem cell inhibition; cancer stem cell-like cells viability, luminescence; inhibition, % at 7.5 µM; hit rate 1.1% among 300,000; in the data active = inhibition above about 75%; inconclusive = no clear call, values can overlap the other calls; tested in HMLE shEcad cells
SKKanGAS inh – SKKanGAS growth inhibition; S. pyogenes SKKanGAS, kanamycin growth, BacTiter-Glo, 6 h; hit rate 1.3% among 300,000; inhibition, % at 7.5 µM; AID 1662;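 active = mean replicate score, as percent of positive control median, at least 50; inconclusive = mean below 50 but one replicate at or above 50; inactive = mean and every replicate below 50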;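 note: strain carries kanamycin resistance gene driven by streptokinase promoter and grows in 40 µg/ml kanamycin; loss of luminescence reflects streptokinase promoter inhibition or plain growth inhibition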
Mdm2-MdmX inh – human Mdm2/MdmX binding inhibition; SaOS-2 split-luciferase Mdm2/MdmX complementation, luminescence; inhibition, % at 8 µM; hit rate 3% among 330,000;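 active = inhibition of at least 50% at 8 µM in the primary screen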
Target sequence (O15151 whole entry, looked up): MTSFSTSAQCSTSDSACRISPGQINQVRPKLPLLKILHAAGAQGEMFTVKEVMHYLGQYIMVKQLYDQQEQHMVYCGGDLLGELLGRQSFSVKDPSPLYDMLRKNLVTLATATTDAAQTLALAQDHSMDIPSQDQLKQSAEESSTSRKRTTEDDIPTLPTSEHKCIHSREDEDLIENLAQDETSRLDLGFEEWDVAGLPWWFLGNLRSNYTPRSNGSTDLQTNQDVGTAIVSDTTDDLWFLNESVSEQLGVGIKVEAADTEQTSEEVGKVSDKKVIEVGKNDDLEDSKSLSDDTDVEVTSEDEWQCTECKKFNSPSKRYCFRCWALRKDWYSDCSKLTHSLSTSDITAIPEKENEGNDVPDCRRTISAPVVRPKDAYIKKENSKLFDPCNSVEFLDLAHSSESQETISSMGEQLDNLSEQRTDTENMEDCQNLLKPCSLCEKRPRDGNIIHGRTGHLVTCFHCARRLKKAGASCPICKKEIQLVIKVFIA
Target sequence (Q00987 whole entry, looked up): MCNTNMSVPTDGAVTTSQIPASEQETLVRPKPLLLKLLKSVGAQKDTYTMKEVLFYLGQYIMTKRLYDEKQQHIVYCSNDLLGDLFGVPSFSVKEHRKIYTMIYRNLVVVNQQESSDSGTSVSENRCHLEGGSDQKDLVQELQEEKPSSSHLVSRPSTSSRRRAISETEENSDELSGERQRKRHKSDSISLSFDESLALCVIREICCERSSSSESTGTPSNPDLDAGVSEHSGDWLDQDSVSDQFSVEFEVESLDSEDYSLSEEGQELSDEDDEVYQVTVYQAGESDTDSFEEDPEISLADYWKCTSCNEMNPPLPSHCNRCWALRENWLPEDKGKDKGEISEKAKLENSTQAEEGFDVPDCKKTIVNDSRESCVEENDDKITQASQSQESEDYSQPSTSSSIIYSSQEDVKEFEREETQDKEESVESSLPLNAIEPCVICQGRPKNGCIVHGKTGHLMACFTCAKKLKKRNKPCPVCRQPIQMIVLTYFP
Beta apoptosis – beta cell apoptosis inhibition; protection from apoptosis, % (no concentration beside the values); INS-1E cytokine-induced death, ATP luminescence, 48 h; percent of positive-control rescue, neutral wells zero; AID 435005; hit rate 0.8% among 300,000;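 active = Every replicate reaches about 75%, or at least half do and their mean reaches it too, limit read from the data; inconclusive = At least half of replicates reach the limit but their mean does not; inactive = Under half of replicates reach the limit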;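 note: higher means more ATP so stronger rescue from cytokine killing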
Calb FLC – C. albicans growth modulation with fluconazole; hit rate 0.57% among 300,000; growth inhibition, % (concentration not given with the values); C. albicans CaCi-2 (fluconazole-resistant clinical isolate) + fluconazole, Alamar Blue growth, 48 h; AID 1979;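 active = growth inhibition above about 58% in most replicates, limit read from the data, passing the limit was not always enough; inconclusive = exactly half the replicates above a set limit; inactive = most replicates below a set limit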;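 note: all wells also contain fluconazole at 8 µg/ml as a sub-toxic cotreatment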
T cruzi inh – T. cruzi replication inhibition; T. cruzi beta-gal in NIH3T3, luminescence, 90 h; inhibition, % (concentration not given with the values); hit rate 1.4% among 300,000;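 active = mean inhibition across valid replicates above about 55%, limit read from the data; inconclusive = mean below that limit but half or more replicates reach it; inactive = mean below it, under half of replicates reach it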;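 note: signal also drops with host cell toxicity which is not excluded here; higher percent means less beta-gal luminescence so fewer parasites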
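assay system = mouse NIH/3T3 fibroblasts infected with β-gal-expressing T. cruzi Tulahuen C4 | input = 5,000 NIH/3T3 host cells per well | buffer or medium = DMEM plus 2% FBS | timing = 3 h host attachment, then at least 90 h co-culture | measured by = GalScreen luminescence, 60 min | evaluation = luminescence reflecting intracellular parasite burden, expressed as percent inhibition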
Hits are given with their value; – = inactive; ? = inconclusive; · = not tested or not shown.

SMILES	CSC inhib	SKKanGAS inh	Mdm2-MdmX inh	Beta apoptosis	Calb FLC	T cruzi inh
CCCN(CCC)S(=O)(=O)c1ccc(C(=O)Nc2nnc(COC)o2)cc1	–	68.7	–	–	–	–
CCc1noc(C)c1C(=O)N1CCN(S(=O)(=O)c2ccc(Br)cc2Cl)CC1	–	–	–	–	–	–
Cc1c(C)n(CCCN(C)C)c2ncnc(NCc3ccccc3)c12	–	–	–	–	–	55
Cc1ccc(Cl)cc1NC(=O)c1ccc(Cn2cc(Cl)cn2)cc1	100	–	–	–	–	–
CSc1ccccc1-c1n[nH]c(=S)o1	·	56.2	–	·	–	–
c1ccc2c(c1)NCC1CCCN21 (stereo unspecified)	–	–	–	–	–	–
O=C1CC(SC(=Nc2ccccc2)Nc2ccccc2)C(=O)N1c1ccc(Cl)c(Cl)c1 (stereo unspecified)	–	72	–	–	–	55
COc1ccc(CN2C(=O)c3ccccc3C(/C=N\OCc3ccc(C)cc3)C2=O)cc1 (stereo unspecified)	–	106.2	–	·	–	–
COc1ccc(-c2csc(N(CC3CCCO3)C(=O)c3ccco3)n2)cc1 (stereo unspecified)	–	–	–	–	98	–
COCCn1c(-c2ccc(C)cc2)nc2oc3cc(OC)ccc3c(=O)c2c1=O	–	–	–	–	–	–
CC(C)c1ccc2[nH]c3c(c2c1)CCC/C3=N\NC(=O)c1ccncc1	–	60.1	–	–	–	–
COc1ccccc1/C=C/C(=O)NCC(=O)N/N=C/c1ccccc1[N+](=O)[O-]	–	–	–	–	–	61.1
O=C(Oc1c(CN2CCOCC2)cc(Cl)c2cccnc12)c1ccccc1F	–	–	–	–	102.0	74.2
COc1cc(-c2nc3ccc4ccccc4c3c3c2CCC3)ccc1O	78.1	–	–	–	–	–
CCCCN(CC)CCCNC(=O)c1cn(C)c2ccc(S(=O)(=O)N(C)C3CCCCC3)cc2c1=O	–	–	–	–	–	–
CCS(=O)(=O)N1Cc2ccccc2CC1C(=O)Nc1nnc(SCc2ccc(C#N)cc2)s1 (stereo unspecified)	–	59.6	–	–	–	–
Cc1cc(=O)oc2cc(OCC(=O)Nc3ccc4[nH]c(=O)[nH]c4c3)ccc12	–	–	–	–	·	–
CCOC(=O)N/N=C1\CCS(=O)(=O)c2ccc(Cl)cc21	–	–	–	–	–	·
Cc1ccc2c(c1)C1CC(C)(O2)N(c2cccc(C(=O)NC3CCN(Cc4ccccc4)CC3)c2)C(=O)N1 (stereo unspecified)	–	–	–	–	–	–
COc1cc(C2/C(=C(\O)c3ccc4c(c3)CC(C)O4)C(=O)C(=O)N2CCCn2ccnc2)cc(OC)c1OC (stereo unspecified)	–	–	–	–	–	–
O=C(O)CCCNc1cc(N2CCC3(CC2)OCCO3)c2noc3c2c1C(=O)c1ccccc1-3	–	·	–	·	·	·
CCOC(=O)c1ccccc1OCc1cc(/C=N/n2cnnc2)ccc1OC	–	–	–	–	102.2	–
CC12CC3(C)CC(C)(C1)CC(C(=O)NC1=NCCS1)(C2)C3	–	84.4	–	–	–	–
Cc1ccc(S(=O)(=O)N2CCCC2)cc1C(=O)NCC(C)(C)N1CCOCC1	–	·	–	–	·	·
COc1ccc2nc(NC(=O)c3ccc([N+](=O)[O-])o3)sc2c1	75.2	–	–	·	–	–
SMILES	CSC inhib	SKKanGAS inh	Mdm2-MdmX inh	Beta apoptosis	Calb FLC	T cruzi inh
Cc1ccccc1OCC(=O)NCCCNC(=O)c1ccccn1	–	–	–	·	–	–
Cn1c(N2CCOCC2)c(/C=N/OC(=O)c2ccc(F)cc2)c2ccccc21	–	–	–	–	94	65
Oc1ccc(N=Nc2nc(-c3ccccc3)c(-c3ccccc3)[nH]2)cc1	189	–	–	–	–	–
CCN(Cc1ccccc1)C(c1cccc(C#N)c1)c1nnnn1C(C)(C)C (stereo unspecified)	–	–	–	–	–	–
CCCNC(=O)c1ccc(N2CCC3(CC2)CC(c2ccccc2)=NO3)c(NC(=O)c2ccco2)c1	–	49.8	–	–	–	–
Cc1noc(NS(=O)(=O)c2ccc(NC(=O)c3oc4ccc(Cl)cc4c3C)cc2)c1C	–	63.5	–	–	–	–
NS(=O)(=O)c1cccc(NC(=O)c2ccccc2NS(=O)(=O)c2ccc(F)cc2)c1	–	–	–	–	–	–
CCOc1cnn(-c2cc(Oc3ccc(C)cc3)ncn2)c(=O)c1Cl	–	–	–	–	–	–
Cc1ccc(-c2cc(N)nc(-c3ccccc3)c2)cc1	–	–	–	–	–	–
